Results from different studies.
Protocols differ between the studies behind these lines.
Target: Ephrin type-B receptor 1 (EPHB1, Homo sapiens, UniProt P54762)
One construct used (P54762 18-984): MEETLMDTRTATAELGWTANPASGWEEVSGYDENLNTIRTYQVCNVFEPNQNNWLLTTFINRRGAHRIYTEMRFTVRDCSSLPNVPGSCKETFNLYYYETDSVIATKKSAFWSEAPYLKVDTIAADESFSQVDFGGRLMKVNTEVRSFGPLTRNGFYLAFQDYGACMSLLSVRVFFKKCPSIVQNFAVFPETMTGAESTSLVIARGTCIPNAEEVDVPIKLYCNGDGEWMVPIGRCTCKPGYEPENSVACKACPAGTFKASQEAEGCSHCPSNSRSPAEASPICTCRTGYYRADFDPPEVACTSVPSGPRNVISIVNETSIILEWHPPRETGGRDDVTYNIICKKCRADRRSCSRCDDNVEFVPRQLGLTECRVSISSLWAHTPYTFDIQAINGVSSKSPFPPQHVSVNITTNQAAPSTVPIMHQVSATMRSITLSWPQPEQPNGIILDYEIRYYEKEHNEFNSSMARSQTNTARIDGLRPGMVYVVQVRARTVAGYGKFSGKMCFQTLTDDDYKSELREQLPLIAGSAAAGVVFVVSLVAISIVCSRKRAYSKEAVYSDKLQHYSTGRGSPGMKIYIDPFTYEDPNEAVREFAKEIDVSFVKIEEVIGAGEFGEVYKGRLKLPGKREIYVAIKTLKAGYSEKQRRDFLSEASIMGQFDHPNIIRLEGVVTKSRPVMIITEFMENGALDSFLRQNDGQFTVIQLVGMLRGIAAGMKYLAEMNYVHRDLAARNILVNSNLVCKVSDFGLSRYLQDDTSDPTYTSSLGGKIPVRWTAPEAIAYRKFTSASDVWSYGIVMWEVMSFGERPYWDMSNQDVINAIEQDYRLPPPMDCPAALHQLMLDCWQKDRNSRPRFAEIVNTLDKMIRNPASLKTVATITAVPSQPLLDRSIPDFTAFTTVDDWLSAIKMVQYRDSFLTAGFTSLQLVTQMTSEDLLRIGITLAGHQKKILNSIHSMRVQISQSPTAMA

SMILES | test | conditions | remaining binding
N#CC1(c2ccccn2)CCN(Cc2cc(C(=O)N3CCCC3)c(=O)n3ccccc23)CC1 | cell-free assay, competition with immobilised ligand | 1 µM | 91%
CN(C)c1nccc(-c2cnn3ncccc23)n1 | binding | 1 µM | 100%
COc1ncc2cc3ccccc3nc2c1C#N | cell-free assay, competition with immobilised ligand | 5 µM | 91%
COc1cnc(Nc2cccc(S(N)(=O)=O)c2)nc1N1CCN(c2ccccc2)CC1 | binding, competition with immobilised ligand | 1 µM | 97%
c1ccc(N2CCN(Cc3nc4ccccc4[nH]3)CC2)nc1 | cell-free assay, competition with immobilised ligand | 1 µM | 100%
N[C@@H]1CCN(c2nccc(-c3cnn4ncccc34)n2)C1 | binding | 1 µM | 96%
CCS(=O)(=O)c1cc2cc(C[C@](O)(CC(C)(C)c3ccc(F)cc3C(N)=O)C(F)(F)F)[nH]c2cn1 | cell-free assay, competition with immobilised ligand | 1 µM | 86%
O=C(c1ccc(Nc2ncc(Cl)c(-c3cc4ccccc4s3)n2)cc1)N1CCC(N2CCCC2)CC1 | binding, competition with immobilised ligand | 1 µM | 33%
O=C(Nc1c[nH]nc1C(=O)NC1CCNCC1)c1cc(F)cc(F)c1 | binding, competition with immobilised ligand | 1 µM | 100%
c1cnn2ncc(-c3ccnc(N4CCC45COC5)n3)c2c1 | binding | 1 µM | 100%
Nc1ncc2c(n1)-c1c([nH]c3ccc(C#CC4CC4)cc13)CCCC2 | binding, competition with immobilised ligand | 1 µM | 92%
O=C(NCCCN1CCOCC1)c1ccc(Nc2ncc(Cl)c(-c3ccc(Cl)s3)n2)cc1 | binding, competition with immobilised ligand | 1 µM | 58%
O=c1nc(-c2ccccn2)sc2ccccc12 | cell-free assay, competition with immobilised ligand | 1 µM | 88%
O=C(c1ccc(Nc2ncc(Cl)c(-c3ccc(Cl)s3)n2)cc1)N1CCC(N2CCCC2)CC1 | binding, competition with immobilised ligand | 1 µM | 30%
CC(C)(O)c1cncc(-c2nc3ccc(F)cc3n2C2CC2)c1 | cell-free assay, competition with immobilised ligand | 1 µM | 100%
C[C@@H]1CCN(c2nccc(-c3cnn4ncccc34)n2)C1 | binding | 1 µM | 97%
CN1CCN(c2cnc3c(C4CCN(C(=O)c5ccc(OC(F)(F)F)cc5N)CC4)ncnc3c2)CC1 | cell-free assay, competition with immobilised ligand | 1 µM | 100%
CN(CCCC(F)(F)F)c1nccc(-c2cnn3ncccc23)n1 | binding | 1 µM | 91%
C=CC(=O)N1CCC(C(=O)NCC(=O)N2CCN(c3nc(-c4cnc(N)nc4C(F)F)nc(N4CCOCC4)n3)CC2)CC1 | binding, competition with immobilised ligand | 1 µM | 100%
CN(C)c1ncc(F)c(-c2cnn3ncccc23)n1 | binding | 1 µM | 100%
COc1cnc(Nc2cccc(S(N)(=O)=O)c2)nc1N1CCN(c2ccccc2)C(=O)C1 | binding, competition with immobilised ligand | 1 µM | 100%
